Positions count from the first letter of the chain named. pIC50: −log10 of the molar value.
Key:
CT26 cell line = assay: MTT antiproliferative assay, CT26 cell line; format: cell-based, mouse
Procedure, shortened: (§1)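 MTT assay. Cells were grown in DMEM with 10% FBS and 1% penicillin/streptomycin at 37 °C, 5% CO2, then seeded at 5 × 10^3 to 6 × 10^3 cells/mL in 96-well plates. Screening was at 10 μM, with CVB-D (12 μM) as positive control and curcumin as comparator. The dose range was 0–8 μM in 1 μM steps. Solvent-only wells served as controls. Read-out was absorbance of DMSO-dissolved formazan. Data are mean ± SD, n ≥ 3.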

SW480 cell line = assay: MTT antiproliferative assay, SW480 cell line; format: cell-based, human; conditions: for inhibition of SW480 cells compared with the CVB-D group: 10 μM, CVB-D 12 μM
Procedure, shortened: as §1

PI3K and Akt proteins = assay: Western blot, PI3K-Akt pathway in TAMs; format: cell-based
Procedure, shortened: (§2)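 Western blot in tumour–macrophage cocultures: SW480 with THP-1 (human) and CT26 with RAW264.7 (mouse). Coculture drives the macrophages toward a cancer-promoting phenotype, after which test compound is applied. Protein was quantified by BCA, separated by SDS-PAGE, transferred to PVDF and detected with peroxidase labeling. Comparisons were against both the control and the untreated coculture. Data are mean ± SD, n ≥ 3.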

[1] = test system: chemokine receptors, CC and CXC chemokine subfamilies; assay: Chemokine mRNA levels in human and mouse TME; format: cell-based; conditions: human and mouse TME cocultures
Procedure, shortened: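 Human system: SW480 cells cocultured with THP-1 cells. Mouse system: CT26 cells cocultured with RAW264.7 cells. Coculture induces the macrophages to differentiate into cancer-promoting cells, which are then treated with test compound. Chemokine receptor and CC/CXC chemokine mRNA levels were measured and compared with the control group. Data are mean ± SD from at least three independent replicates.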

RKO cell line = assay: MTT antiproliferative assay, RKO cell line; format: cell-based, human; conditions: NCM460 vs RKO
Procedure, shortened: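 Selectivity index is the IC50 in normal colon epithelial NCM460 cells divided by the IC50 in the colorectal cancer line. Both IC50s come from MTT viability assays: solvent-treated controls, formazan dissolved in DMSO, absorbance read-out, at least three independent replicates.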

CDK1 [2] = target: CDK1 (Homo sapiens, UniProt P06493); assay: Western blot, CDK1 expression in SW480 cells; format: cell-based; conditions: SW480, 8 μM
Chain of CDK1 (Homo sapiens, UniProt P06493) (P06493 whole entry): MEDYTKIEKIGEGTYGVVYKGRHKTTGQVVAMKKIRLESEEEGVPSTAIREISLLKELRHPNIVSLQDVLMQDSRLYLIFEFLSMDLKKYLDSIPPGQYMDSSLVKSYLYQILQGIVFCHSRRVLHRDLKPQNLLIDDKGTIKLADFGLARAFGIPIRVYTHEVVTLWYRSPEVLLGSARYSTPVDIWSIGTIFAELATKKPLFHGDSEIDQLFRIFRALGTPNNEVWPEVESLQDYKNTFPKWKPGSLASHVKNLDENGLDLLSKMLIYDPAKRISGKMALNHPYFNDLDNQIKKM
Procedure, shortened: (§3)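 Western blot. SW480 or CT26 cells were seeded at 3 × 10^5 to 5 × 10^5/mL, allowed to adhere, then exposed to 0 (control) or 8 μM test compound for 24 h. Lysate protein was quantified by BCA and equalised, boiled, separated by SDS-PAGE, transferred to PVDF and detected with peroxidase labeling. Data are mean ± SD, at least three independent replicates, analysed by one-way ANOVA or t test.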

RAW264.7 cell line = assay: MTT cytotoxicity, RAW264.7 cell line; format: cell-based, mouse; conditions: 0 to 8 μM, all concentrations
Procedure, shortened: (§4)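 Viability of THP-1 (human monocytic) and RAW264.7 (mouse macrophage) cells was measured by MTT. Cells were grown in DMEM with 10% FBS at 37 °C, 5% CO2, then seeded at 5 × 10^3 to 6 × 10^3 cells/mL. Test compound was given at 0–8 μM alongside an equal-volume solvent control. Read-out was absorbance after DMSO solubilisation of formazan. Data are mean ± SD from at least three independent experiments.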

Akt [3] = assay: Western blot, Akt expression in CT26 cells; format: cell-based, mouse; conditions: CT26, 8 μM
Procedure, shortened: as §3

NCM460 cell line = assay: MTT cytotoxicity, normal colon epithelial cell line NCM460; format: cell-based, human
Procedure, shortened: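 MTT viability in NCM460 normal human colon epithelial cells. Test compound and curcumin were each tested at 0, 5, 10, 20, 40 and 80 μM, diluted in medium from a 10 mmol/L DMSO stock, against a solvent control. Formazan was dissolved in DMSO and absorbance read. Toxicity was graded by USP classification. Data are mean ± SD, at least three independent replicates.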

[4] = test system: cytokines (TGF-β, IL-10, and Arg-1); assay: Western blot, cytokine expression in the TME; format: cell-based; conditions: vs coculture
Procedure, shortened: as §2

SHP-2 [5] = target: T1, SHP-2 (Homo sapiens, UniProt Q06124); assay: Western blot, SHP-2 in human TME; format: cell-based; conditions: SW480 cocultured with THP-1
T1 sequence (Q06124 1-593): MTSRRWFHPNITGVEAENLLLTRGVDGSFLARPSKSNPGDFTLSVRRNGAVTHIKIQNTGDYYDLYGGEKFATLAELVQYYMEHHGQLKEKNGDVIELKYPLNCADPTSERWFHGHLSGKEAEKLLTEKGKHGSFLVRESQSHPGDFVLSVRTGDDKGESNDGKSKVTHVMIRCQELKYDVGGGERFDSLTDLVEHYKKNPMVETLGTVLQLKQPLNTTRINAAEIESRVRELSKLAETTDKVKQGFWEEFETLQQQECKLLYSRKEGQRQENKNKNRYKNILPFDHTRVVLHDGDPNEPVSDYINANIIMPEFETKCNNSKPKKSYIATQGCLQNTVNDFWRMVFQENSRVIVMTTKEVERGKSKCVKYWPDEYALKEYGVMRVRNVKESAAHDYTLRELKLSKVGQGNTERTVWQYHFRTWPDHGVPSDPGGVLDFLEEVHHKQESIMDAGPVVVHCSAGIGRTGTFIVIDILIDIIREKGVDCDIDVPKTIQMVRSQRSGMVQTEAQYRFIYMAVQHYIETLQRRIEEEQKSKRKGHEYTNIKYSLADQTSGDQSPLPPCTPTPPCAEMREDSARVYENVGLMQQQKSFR
Procedure, shortened: as §2

Parkin [6] = assay: Western blot, Parkin expression in CT26 cells; format: cell-based, mouse; conditions: CT26, 8 μM vs control
Procedure, shortened: as §3

PINK1 [7] = assay: Western blot, PINK1 expression in SW480 cells; format: cell-based, human; conditions: SW480, 8 μM vs control
Procedure, shortened: as §3

PI3K [8] = assay: Western blot, PI3K expression in SW480 cells; format: cell-based, human; conditions: SW480, 8 μM
Procedure, shortened: as §3

p27 [9] = assay: Western blot, p27 expression in SW480 cells; format: cell-based, human; conditions: SW480, 8 μM vs control
Procedure, shortened: as §3

CDK1 [10] = target: CDK1 (Mus musculus, UniProt P11440); assay: Western blot, CDK1 expression in CT26 cells; format: cell-based; conditions: CT26, 8 μM
Chain of CDK1 (Mus musculus, UniProt P11440) (P11440 whole entry): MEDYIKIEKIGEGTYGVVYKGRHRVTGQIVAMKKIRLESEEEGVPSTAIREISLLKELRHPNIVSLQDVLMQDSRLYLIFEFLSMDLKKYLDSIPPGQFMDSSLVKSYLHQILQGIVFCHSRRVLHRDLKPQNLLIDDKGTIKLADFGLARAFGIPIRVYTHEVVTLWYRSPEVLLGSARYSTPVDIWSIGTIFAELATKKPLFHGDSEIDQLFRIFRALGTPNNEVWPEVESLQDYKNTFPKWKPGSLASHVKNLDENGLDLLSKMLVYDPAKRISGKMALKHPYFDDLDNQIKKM
Procedure, shortened: as §3

PI3K [11] = assay: Western blot, PI3K expression in CT26 cells; format: cell-based, mouse; conditions: CT26, 8 μM
Procedure, shortened: as §3

Cyclin-D1 [12] = assay: Western blot, Cyclin-D1 expression in SW480 cells; format: cell-based, human; conditions: SW480, 8 μM
Procedure, shortened: as §3

SHP-2 [13] = target: T1, SHP-2; assay: Western blot, SHP-2 expression in SW480 cells; format: cell-based; conditions: SW480, 8 μM
Procedure, shortened: as §3

Cyclin-D1 [14] = assay: Western blot, Cyclin-D1 expression in CT26 cells; format: cell-based, mouse; conditions: CT26, 8 μM
Procedure, shortened: as §3

p27 [15] = assay: Western blot, p27 expression in CT26 cells; format: cell-based, mouse; conditions: CT26, 8 μM vs control
Procedure, shortened: as §3

Akt [16] = assay: Western blot, Akt expression in SW480 cells; format: cell-based, human; conditions: SW480, 8 μM
Procedure, shortened: as §3

SHP-2 [17] = target: T2, SHP-2 (Mus musculus, UniProt P35235); assay: Western blot, SHP-2 in mouse TME; format: cell-based; conditions: CT26 cocultured with RAW264.7
T2 sequence (P35235 1-593): T1 sequence (Q06124 1-593) with M450V, A550V, K590R
Procedure, shortened: as §2

Parkin [18] = assay: Western blot, Parkin expression in SW480 cells; format: cell-based, human; conditions: SW480, 8 μM vs control
Procedure, shortened: as §3

PINK1 [19] = assay: Western blot, PINK1 expression in CT26 cells; format: cell-based, mouse; conditions: CT26, 8 μM vs control
Procedure, shortened: as §3

SHP-2 [20] = target: T2, SHP-2; assay: Western blot, SHP-2 expression in CT26 cells; format: cell-based; conditions: CT26, 8 μM
Procedure, shortened: as §3

THP-1 cell line = assay: MTT cytotoxicity, THP-1 cell line; format: cell-based, human; conditions: 0 to 8 μM, all concentrations
Procedure, shortened: as §4

For `COc1cc(/C=C/C(=O)/C(=C\C2=CC=C[CH]2[Fe][CH]2C=CC=C2)C(=O)/C=C/c2ccc(OC)c(OC)c2)ccc1O` (stereo not shown) [Compound 3b, Cyclopenta-2,4-dien-1-yl(2-((1E,4E)-5(3,4-dimethoxyphenyl)-2-((E)-3-(4-hydroxy-3-methoxyphenyl)acryloyl)-3-oxopenta-1,4-dien-1-yl)cyclopenta-2,4-dien-1-yl)iron], the “proliferative capacity of CT26 cells compared to the control group” value (CT26 cell line; 10 μM) was “significant differences”, the “proliferative capacity of CT26 cells compared to the CVB-D group” value (CT26 cell line; 10 μM, CVB-D 12 μM) was “no significant difference” and the “inhibition of SW480 cells compared with the CVB-D group” value (SW480 cell line) was “markedly superior”.
For `COc1ccc(/C=C/C(=O)C(=CC2=CC=C[CH]2[Fe][CH]2C=CC=C2)C(=O)/C=C/c2ccc(OC)c(OC)c2)cc1OC` (stereo not shown) [Compound 3f, Cyclopenta-2,4-dien-1-yl(2-((E)-5(3,4-dimethoxyphenyl)-2-((E)-3-(3,4-dimethoxyphenyl)acryloyl)-3-oxopenta-1,4-dien-1-yl)cyclopenta-2,4-dien-1-yl)iron], the “expression levels of PI3K and Akt proteins in both coculture systems” value (PI3K and Akt proteins) was “reduced”, the “proliferative capacity of CT26 cells compared to the control group” value (CT26 cell line; 10 μM) was “significant differences” and the optimal inhibitory concentration (CT26 cell line; CT26, tested 0-8 μM) was 8 µM. The “concentration at which an inhibitory effect is demonstrated” value (CT26 cell line; CT26, vs control) was 3 µM, the “selectivity index (SI), IC50 normal cells / IC50 CT26” value (CT26 cell line; NCM460 vs CT26) was 654 and the pIC50 (CT26 cell line; read-out: IC50 against CT26 cells, CT26 cells, MTT) was 5.85. For the same molecule, the “effect on CCL and CXCL subfamilies (mRNA)” value [1] was “able to inhibit”, the “mRNA levels of CCR chemokine receptors” value [1] was “significantly reduced” and the “selectivity index (SI), IC50 normal cells / IC50 RKO” value (RKO cell line) was 162. The CDK1 inhibition rate (CDK1 [2]) was 18%, the “cell viability of RAW264.7 cells” value (RAW264.7 cell line) was about 100% and the “Akt expression inhibition rate” value (Akt [3]) was 50%. For the same molecule, the “USP toxicity classification to normal colon epithelial cells” value (NCM460 cell line; NCM460) was “low toxic/nontoxic”, the “viability of NCM460 cells” value (NCM460 cell line; at all concentrations (0, 5, 10, 20, 40, 80 μM)) was “above 87%” and the “expression levels of cytokines (TGF-β, IL-10, Arg-1) in the TME” value [4] was “significantly reduced”. The “inhibition rate on SHP-2 target in human TME” value (SHP-2 [5]) was 65%, the “expression of Parkin protein” value (Parkin [6]) was “significantly increased” and the “expression of PINK1 protein” value (PINK1 [7]) was “significantly up-regulated”. The “PI3K expression inhibition rate” value (PI3K [8]) was 46%, the “expression of p27 protein” value (p27 [9]) was “significantly increased” and the CDK1 inhibition rate (CDK1 [10]) was 20%. For the same molecule, the “inhibition of SW480 cells compared with the CVB-D group” value (SW480 cell line) was “markedly superior”, the “selectivity index (SI), IC50 normal cells / IC50 SW480” value (SW480 cell line; NCM460 vs SW480) was 250 and the “concentration of strongest (optimal) inhibition” value (SW480 cell line; SW480, tested 0-8 μM) was 8 µM. The “concentration at which significant inhibition begins” value (SW480 cell line; SW480, vs control) was 4 µM, the pIC50 (SW480 cell line; read-out: IC50 against SW480 cells, SW480 cells, MTT) was 5.43 and the “PI3K expression inhibition rate” value (PI3K [11]) was 15%. The “Cyclin-D1 protein expression inhibition rate” value (Cyclin-D1 [12]) was 19%, the SHP-2 inhibition rate (SHP-2 [13]) was 76% and the “effect on Cyclin-D1 protein compared to SW480” value (Cyclin-D1 [14]) was “stronger inhibitory effect”. The “expression of p27 protein” value (p27 [15]) was “significantly increased”, the “Akt expression inhibition rate” value (Akt [16]) was 48% and the “inhibition rate on SHP-2 target in mouse TME” value (SHP-2 [17]) was 32%. For the same molecule, the “expression of Parkin protein” value (Parkin [18]) was “significantly up-regulated”, the “expression of PINK1 protein” value (PINK1 [19]) was “significantly increased” and the SHP-2 inhibition rate (SHP-2 [20]) was 24%. The “cell viability of THP-1 cells” value (THP-1 cell line) was about 100%.
